Paper PMC3349182 (British Journal of Cancer, 2012)
“Also recorded” adds a separate entry of the source.

Columns and labels:
[1] = system: patients with advanced radioiodine-refractory differentiated thyroid cancer; conditions: preliminary results, phase II; ref Sherman et al, 2011; cited from earlier work
[2] = Food-effect investigation; format: in vivo, human
Summary of the method: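 At the MTD, patients were randomised to take the cycle 1 day 15 dose fed (after a high-fat meal) or fasted (overnight fast ⩾10 h). The day 22 dose was taken in the reverse state, with no food for 4 h after either dose. Plasma levels were measured by LC-MS/MS. The 90% CIs for log-transformed fed/fasted Cmax and AUC0-24 were derived by ANOVA; 80–125% was taken as no food effect.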

[3] = Plasma pharmacokinetics of E7080; format: in vivo, human
Summary of the method: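 Patients took oral drug once daily after an overnight fast. Blood and urine were sampled after a single dose and after multiple dosing. Drug concentrations were measured by LC-MS/MS. tmax, Cmax, AUC0-24, AUC0-∞, AUC0-τ, t½, CL/F and V/F were calculated. Terminal-phase parameters were omitted where too few terminal data points were available.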

[4] = system: patients with advanced, refractory solid tumours; assay: Anti-tumour efficacy by Response Evaluation Criteria in Solid Tumours; format: in vivo, human
Summary of the method: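 Patients took oral drug once daily on an empty stomach after an overnight fast, with only clear fluids within 2 h of dosing. Dosing was continuous in 28-day cycles until progressive disease or unacceptable toxicity. Tumour response was assessed by RECIST measurements, with CT imaging.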

[5] = system: patients with advanced, refractory solid tumours; assay: Phase I dose escalation: toxicity; format: in vivo, human
Summary of the method: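 Oral dosing was once daily in 28-day cycles, escalating by an accelerated design from 0.2 mg/day. Toxicity was graded by NCI CTC v3.0. During cycle 1, patients had weekly examination, blood pressure, full blood count, biochemistry and urinalysis, plus ECGs on days 1 and 8. DLT covered drug-related toxicity in cycle 1: grade ⩾3 toxicity, repeated grade 2 toxicity needing dose reduction, or <75% of planned dose given. The MTD was the highest dose with ≤1/6 patients having a DLT, and 12 more patients were treated at the MTD.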

[6] = 25 mg, eleven patients, high-fat meal vs overnight fast
[7] = 0.2–6.4 mg per day, 21 patients
[8] = treatment-related, 25 mg (n=24)
[9] = treatment-related, 0.2–6.4 mg (n=21)

For `COc1cc2nccc(Oc3ccc(NC(=O)NC4CC4)c(Cl)c3)c2cc1C(N)=O` [E7080], the Objective response rate [1] is given as 59%, the “AUC ratio fed/fasted (90% CI)” value [2, 6] is given as 1.00 (90% CI 0.83–1.20) and the “Cmax ratio fed/fasted (90% CI)” value [2, 6] is given as 0.98 (90% CI 0.73–1.31). For the same compound, the “tmax (median)” value ([2]; fasted group) was 2.0 h, the “tmax (median)” value ([2]; fed group) was 5.0 h and the “Dose dependence of exposure and Cmax” value ([3]; 0.2 to 32 mg) was “dose-linear kinetics; also recorded: increased linearly with increasing dose”. The “Accumulation after multiple dosing” value ([3]; after 4 weeks' administration, once daily) was “no drug accumulation”, the “Time to maximum concentrations” value ([3]; after a single dose) was no more than 3 h and the “Best response: Not evaluated, %” value ([4]; 25 mg per day, 24 patients) was 0 (0) %. For the same compound, the “Best response: Partial response, %” value ([4]; 25 mg per day, 24 patients) was 13%, the “Best response: Progressive disease, %” value ([4]; 25 mg per day, 24 patients) was 8% and the “Best response: Stable disease, %” value ([4]; 25 mg per day, 24 patients) was 67%. For the same compound, the “Best response: Not evaluated, %” value ([4]; 32 mg per day, 7 patients) was 0 (0) %, the “Best response: Partial response, %” value ([4]; 32 mg per day, 7 patients) was 29% and the “Best response: Progressive disease, %” value ([4]; 32 mg per day, 7 patients) was 0 (0) %. For the same compound, the “Best response: Stable disease, %” value ([4]; 32 mg per day, 7 patients) was 43%, the “Best response: Not evaluated, %” value [4, 7] was 5% and the “Best response: Partial response, %” value [4, 7] was 0 (0) %. For the same compound, the “Best response: Progressive disease, %” value [4, 7] was 24%, the “Best response: Stable disease, %” value [4, 7] was 19% and the “Best response: Not evaluated, %” value ([4]; 12–20 mg per day, 30 patients) was 3%. The “Best response: Partial response, %” value ([4]; 12–20 mg per day, 30 patients) was 7%, the “Best response: Progressive disease, %” value ([4]; 12–20 mg per day, 30 patients) was 23% and the “Best response: Stable disease, %” value ([4]; 12–20 mg per day, 30 patients) was 50%. For the same compound, the “Best response: Not evaluated, %” value ([4]; Total, 82 patients) was 2 (2) %, the “Best response: Partial response, %” value ([4]; Total, 82 patients) was 9% and the “Best response: Progressive disease, %” value ([4]; Total, 82 patients) was 17%. For the same compound, the “Best response: Stable disease, %” value ([4]; Total, 82 patients) was 46%, the “Clinical benefit (PR rate plus SD rate), % of patients” value ([4]; all doses) was 55% and the “Clinical benefit (PR rate plus SD rate), n patients” value ([4]; all doses) was 45. For the same compound, the “Patients with renal cancer with PR” value ([4]; of nine patients with renal cancer) was “Four”, the “Decrease in the sum of the longest tumour diameters” value ([4]; one patient with melanoma (largest decrease)) was “approximately 85%” and the “Overall reduction in tumour size (CT)” value ([4]; one patient with melanoma, after 32 weeks' treatment) was 77%. The “Overall reduction in tumour size (CT)” value ([4]; one patient with renal cancer, after 24 weeks' treatment) was 51%, the “Median progression-free survival (95% CI)” value ([4]; patients with melanoma, n=14) was 217 days and the “Median progression-free survival (95% CI)” value ([4]; patients with renal cancer, all dose cohorts, n=9) was 477 days. For the same compound, the “Dose modifications required, % of patients” value ([5]; all doses) was 49%, the “Dose modifications required, n patients” value ([5]; all doses) was 40 and the “Dose reduction because of stomatitis, % of patients” value ([5]; all doses) was 2%. For the same compound, the “Haematological toxicities, % of patients” value ([5]; all grades, all doses) was 7%, the “Dose modifications required, % of patients” value ([5]; at the MTD of 25 mg) was 54% and the “Dose modifications required, n patients” value ([5]; at the MTD of 25 mg) was 13. For the same compound, the Tolerability ([5]; doses up to 25 mg per day, oral, daily continuous dosing) was “well tolerated”, the “Maximum tolerated dose (MTD)” value ([5]; oral, once-daily continuous schedule, 28-day cycles) was 25 mg and the “Abdominal pain (all grades), n patients” value [5, 8] was 7. The “Anorexia (all grades), % of patients” value [5, 8] was 21%, the “Anorexia (all grades), n patients” value [5, 8] was 5 and the “Constipation (all grades), n patients” value [5, 8] was 8. The “Diarrhoea (all grades), n patients” value [5, 8] was 12, the “Dry skin (all grades), % of patients” value [5, 8] was 46% and the “Dry skin (all grades), n patients” value [5, 8] was 11. For the same compound, the “Dysphonia (all grades), % of patients” value [5, 8] was 46%, the “Dysphonia (all grades), n patients” value [5, 8] was 11 and the “Fatigue (all grades), % of patients” value [5, 8] was 21%. The “Fatigue (all grades), n patients” value [5, 8] was 5, the “Headache (all grades), n patients” value [5, 8] was 7 and the “Hypertension (all grades), n patients” value [5, 8] was 15. The “Hypertension Grade 1, % of patients” value [5, 8] was 4%, the “Hypertension Grade 1, n patients” value [5, 8] was 1 and the “Hypertension Grade 2, % of patients” value [5, 8] was 46%. For the same compound, the “Hypertension Grade 2, n patients” value [5, 8] was 11, the “Hypertension Grade 3, % of patients” value [5, 8] was 13% and the “Lethargy (all grades), % of patients” value [5, 8] was 38%. For the same compound, the “Lethargy (all grades), n patients” value [5, 8] was 9, the “Nausea (all grades), n patients” value [5, 8] was 14 and the “Proteinuria (all grades), n patients” value [5, 8] was 7. The “Proteinuria Grade 1, % of patients” value [5, 8] was 0%, the “Proteinuria Grade 1, n patients” value [5, 8] was 0 and the “Proteinuria Grade 2, % of patients” value [5, 8] was 21%. For the same compound, the “Proteinuria Grade 2, n patients” value [5, 8] was 5, the “Proteinuria Grade 3, % of patients” value [5, 8] was 8% and the “Stomatitis (all grades), n patients” value [5, 8] was 15. For the same compound, the “Vomiting (all grades), n patients” value [5, 8] was 8, the “Abdominal pain (all grades), % of patients” value ([5]; treatment-related, 32 mg (n=7)) was 0% and the “Abdominal pain (all grades), n patients” value ([5]; treatment-related, 32 mg (n=7)) was 0. The “Anorexia (all grades), n patients” value ([5]; treatment-related, 32 mg (n=7)) was 2, the “Constipation (all grades), % of patients” value ([5]; treatment-related, 32 mg (n=7)) was 14% and the “Constipation (all grades), n patients” value ([5]; treatment-related, 32 mg (n=7)) was 1. The “Diarrhoea (all grades), n patients” value ([5]; treatment-related, 32 mg (n=7)) was 4, the “Dry skin (all grades), % of patients” value ([5]; treatment-related, 32 mg (n=7)) was 14% and the “Dry skin (all grades), n patients” value ([5]; treatment-related, 32 mg (n=7)) was 1. For the same compound, the “Dysphonia (all grades), n patients” value ([5]; treatment-related, 32 mg (n=7)) was 3, the “Fatigue (all grades), % of patients” value ([5]; treatment-related, 32 mg (n=7)) was 14% and the “Fatigue (all grades), n patients” value ([5]; treatment-related, 32 mg (n=7)) was 1. The “Headache (all grades), n patients” value ([5]; treatment-related, 32 mg (n=7)) was 2, the “Hypertension (all grades), n patients” value ([5]; treatment-related, 32 mg (n=7)) was 4 and the “Hypertension Grade 1, n patients” value ([5]; treatment-related, 32 mg (n=7)) was 2. The “Hypertension Grade 2, % of patients” value ([5]; treatment-related, 32 mg (n=7)) was 0%, the “Hypertension Grade 2, n patients” value ([5]; treatment-related, 32 mg (n=7)) was 0 and the “Hypertension Grade 3, n patients” value ([5]; treatment-related, 32 mg (n=7)) was 2. The “Lethargy (all grades), n patients” value ([5]; treatment-related, 32 mg (n=7)) was 2, the “Nausea (all grades), n patients” value ([5]; treatment-related, 32 mg (n=7)) was 3 and the “Proteinuria (all grades), n patients” value ([5]; treatment-related, 32 mg (n=7)) was 3. The “Proteinuria Grade 1, % of patients” value ([5]; treatment-related, 32 mg (n=7)) was 0%, the “Proteinuria Grade 1, n patients” value ([5]; treatment-related, 32 mg (n=7)) was 0 and the “Proteinuria Grade 2, % of patients” value ([5]; treatment-related, 32 mg (n=7)) was 14%. The “Proteinuria Grade 2, n patients” value ([5]; treatment-related, 32 mg (n=7)) was 1, the “Proteinuria Grade 3, n patients” value ([5]; treatment-related, 32 mg (n=7)) was 2 and the “Stomatitis (all grades), n patients” value ([5]; treatment-related, 32 mg (n=7)) was 4. For the same compound, the “Vomiting (all grades), % of patients” value ([5]; treatment-related, 32 mg (n=7)) was 14%, the “Vomiting (all grades), n patients” value ([5]; treatment-related, 32 mg (n=7)) was 1 and the “Abdominal pain (all grades), % of patients” value [5, 9] was 0%. For the same compound, the “Abdominal pain (all grades), n patients” value [5, 9] was 0.
